These results are taken from ChEMBL document CHEMBL1255454, “Systematic approach to optimizing specifically targeted antimicrobial peptides against Streptococcus mutans” (2010).

In experiment [1] the test system is Streptococcus mutans. Put plainly: Antimicrobial activity against Streptococcus mutans JM11 assessed as inhibition of bacterial biofilm formation at 50 uM after 10 mins. Format: functional. The method, boiled down: (§1)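 Mixed-species biofilms were grown 24 h at 37°C anaerobically in TH with 50% filter-sterilized pooled human saliva and 1% sucrose. Inoculum: S. mutans JM11 at 1 × 10^6 CFU/well plus S. oralis, S. gordonii, S. sanguinis, S. mitis and S. salivarius at 2 × 10^5 CFU/well each. Survivors were plated on TH agar for total streptococci and on TH agar with 800 µg/ml spectinomycin for JM11. Detection limit 100 CFU/ml.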

Experiment [2] has as its system Streptococcus mutans. Put plainly: Antimicrobial activity against Streptococcus mutans UA159 assessed as inhibition of viability of bacterial biofilm at 25 ug/ml treated for 1 min measured after 4 hrs. Format: functional. The method, boiled down:
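S. mutans biofilms were seeded from overnight culture diluted 1:50 in TH broth with 0.5% sucrose, centrifuged, and grown 4 h anaerobically at 37°C. They were exposed to peptide in 1× PBS for about 1 min, washed, and given fresh TH broth without sucrose. Recovery was read as A600 after 4 h anaerobic incubation at 37°C. Three experiments; unpaired t test.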

For experiment [3], the system named is Streptococcus mutans. Put plainly: Antimicrobial activity against Streptococcus mutans UA159 at 25 ug/ml after 30 mins by time-kill assay. Format: functional. The method, boiled down:
(§2)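 Time-kill. Overnight cultures were diluted in BHI to A600 0.08 and treated with peptide at 25 µg/ml for 30 s to 2 h. Aliquots were diluted 1:50 in BHI, held on ice, plated and counted after 24 h as surviving CFU/ml. Three independent experiments, mean with SD; unpaired Student t test.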

The test system of a further experiment is Staphylococcus aureus. Put plainly: Antimicrobial activity against methicillin-resistant Staphylococcus aureus after 16 to 20 hrs by broth microdilution assay. Format: functional. The method, boiled down: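 MRSA grown aerobically in BHI at 37°C. Broth microdilution: 2-fold peptide dilutions in 1× Mueller-Hinton broth, first round 500 to 0.97 µg/ml; if activity below 62.5 µg/ml, sometimes a second round at 64 to 0.5 µg/ml, reporting the mode. Inoculum ~1 × 10^5 CFU/ml, 37°C for 16-20 h. A600 read. MIC = lowest concentration giving complete inhibition or ≥90% turbidity reduction versus peptide-free control.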
(In general: Dilution methods test growth across graded concentrations, often in twofold steps.)

Another experiment has as its system Streptococcus gordonii. Put plainly: Antimicrobial activity against Streptococcus gordonii assessed as inhibition of bacterial biofilm formation at 50 uM after 10 mins. Format: functional. The method, boiled down: as §1
Experiment [4] concerns Streptococcus mitis. Put plainly: Antimicrobial activity against Streptococcus mitis assessed as inhibition of bacterial biofilm formation at 50 uM after 10 mins. Format: functional. The method, boiled down: as §1
For the next experiment, the system named is Pseudomonas aeruginosa. Put plainly: Antimicrobial activity against Pseudomonas aeruginosa PAK after 16 to 20 hrs by broth microdilution assay. Format: functional. The method, boiled down:
(§3)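 Broth microdilution. Twofold peptide dilutions were made in 50% BHI–50% sterile water for oral streptococci and in 1× Mueller-Hinton broth for the other bacteria. First round 500 to 0.97 µg/ml; a second round of 64 to 0.5 µg/ml was run in some cases, reporting its mode. Inoculum ~1 × 10^5 CFU/ml, 37°C for 16–20 h. Read A600; MIC taken as complete inhibition or ≥90% turbidity reduction versus peptide-free control.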

The test system of experiment [5] is Streptococcus sanguinis. Put plainly: Antimicrobial activity against Streptococcus sanguinis assessed as inhibition of bacterial biofilm formation at 50 uM after 10 mins. Format: functional. The method, boiled down: as §1
Experiment [6] has as its system Streptococcus mitis. Put plainly: Antimicrobial activity against Streptococcus mitis ATCC 903 after 16 to 20 hrs by broth microdilution assay. Format: functional. The method, boiled down: as §3
The subject of experiment [7] is Streptococcus gordonii str. Challis. Kind of experiment: Antimicrobial activity against Streptococcus gordonii Challis DL1 at 25 ug/ml after 30 mins by time-kill assay. Format: functional. The method, boiled down:
as §2

Experiment [8] concerns Streptococcus mitis. Kind of experiment: Antimicrobial activity against Streptococcus mitis ATCC 903 at 25 ug/ml after 30 mins by time-kill assay. Format: functional, organism-based. The method, boiled down:
as §2

In the next experiment the test system is Streptococcus salivarius. Kind of experiment: Antimicrobial activity against Streptococcus salivarius assessed as inhibition of bacterial biofilm formation at 50 uM after 10 mins. Format: functional. The method, boiled down: as §1
Experiment [9] relates to Streptococcus sanguinis. Kind of experiment: Antimicrobial activity against Streptococcus sanguinis NY101 after 16 to 20 hrs by broth microdilution assay. Format: functional. The method, boiled down:
as §3

Experiment [10] can be described thus: Antimicrobial activity against Streptococcus gordonii Challis DL1 after 16 to 20 hrs by broth microdilution assay. Format: functional, Streptococcus gordonii str. Challis. The method, boiled down:
as §3

Experiment [11] deals with Streptococcus mutans. Put plainly: Antimicrobial activity against Streptococcus mutans UA159 after 16 to 20 hrs by broth microdilution assay. Format: functional. The method, boiled down:
as §3

A further experiment concerns Streptococcus oralis. Put plainly: Antimicrobial activity against Streptococcus oralis assessed as inhibition of bacterial biofilm formation at 50 uM after 10 mins. Format: functional. The method, boiled down: as §1
Experiment [12] concerns Streptococcus mutans. Kind of experiment: Antimicrobial activity against Streptococcus mutans UA159 assessed as inhibition of bacterial biofilm formation at 25 uM after 3 mins by fluorescence assay. Format: functional. The method, boiled down:
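S. mutans UA159 overnight culture was diluted 1:5,000 in TH with 1% sucrose and grown as biofilm for 24 h. Biofilms were exposed 3 min at room temperature to 25 µM fluorescein-labelled peptide in HEPES/NaHCO3/NaCl/MgCl2 buffer with 0.1% CTAB, pH 7.4, then washed twice. Green fluorescence images were taken and biofilm-associated green pixels quantified as binding intensity units.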

The test system of experiment [13] is Streptococcus sanguinis. Put plainly: Antimicrobial activity against Streptococcus sanguinis NY101 at 25 ug/ml after 30 mins by time-kill assay. Format: functional, organism-based. The method, boiled down:
as §2

A word on the MIC: it is the smallest concentration in the dilution series that meets the test's criterion for growth inhibition. Read a low MIC as a more susceptible organism.

Activity calls are given as the source filed them.

As for H-FKKFWKWFRRF-NH2, the inhibition result in the experiment on Streptococcus mutans [1], in the experiment with Streptococcus mutans [2] and with Streptococcus mutans [12] was “Active” throughout. For the same substance, the result (in the experiment on Streptococcus mutans [3]; in [7]; with Streptococcus mitis [8]; in the experiment with Streptococcus sanguinis [13]) was Active. Also, the MIC was 16 µg/mL against Staphylococcus aureus; 32 µg/mL in the experiment with Pseudomonas aeruginosa; 16 µg/mL in the experiment on Streptococcus mitis [6]; 32 µg/mL in the experiment with Streptococcus sanguinis [9]; 16 µg/mL in [10]; 8 µg/mL with Streptococcus mutans [11]. The inhibition entry in the experiment with Streptococcus gordonii, in the experiment with Streptococcus mitis [4], with Streptococcus sanguinis [5], in the experiment on Streptococcus salivarius and with Streptococcus oralis was “inactive” in each case.

On to H-FIKHFIHRFGGGFKKFWKWFRRF-NH2, for which the inhibition result with Streptococcus mutans [1], in the experiment on Streptococcus mutans [2] and in the experiment with Streptococcus mutans [12] was “Active” in each case. In addition, the outcome (in the experiment with Streptococcus mutans [3]; in [7]; in the experiment on Streptococcus mitis [8]; with Streptococcus sanguinis [13]) was Active. Moreover, the minimum inhibitory concentration (MIC) worked out at 16 µg/mL in the experiment on Staphylococcus aureus; 62.5 µg/mL in the experiment with Pseudomonas aeruginosa; 32 µg/mL in the experiment on Streptococcus mitis [6]; 16 µg/mL in the experiment with Streptococcus sanguinis [9]; 62.5 µg/mL in [10]; 4 µg/mL against Streptococcus mutans [11]. Further, the inhibition result with Streptococcus gordonii, with Streptococcus mitis [4], with Streptococcus sanguinis [5], in the experiment with Streptococcus salivarius and with Streptococcus oralis was “inactive” in each case.

On to H-FIKHFIHRFSATRWRWRWF-NH2, for which the inhibition result in the experiment with Streptococcus mutans [1], with Streptococcus mutans [2] and in the experiment with Streptococcus mutans [12] was “Active” each time. Further, the minimal inhibitory concentration (MIC) came to 125 µg/mL against Staphylococcus aureus; 62.5 µg/mL with Pseudomonas aeruginosa; 16 µg/mL in the experiment with Streptococcus mitis [6]; 32 µg/mL with Streptococcus sanguinis [9]; 32 µg/mL in experiment [10]; 8 µg/mL against Streptococcus mutans [11]. For the same substance, the inhibition result in the experiment with Streptococcus gordonii, in the experiment with Streptococcus mitis [4], in the experiment with Streptococcus sanguinis [5], in the experiment with Streptococcus salivarius and in the experiment on Streptococcus oralis was “inactive” in each case.
